This is a sample that favours compounds with a hit; in the whole collection about 2.3% have one here.
SUMO1 PPI mod – SUMO1-SIM interaction modulation. SUMO1 binding to a labelled peptide, TR-FRET, 1 h. actives 0.33% (n = 360,000). P63165. AID 602429. inhibition, % at 20 µM; in the data active means inhibition above about 37%
Target sequence (P63165 whole entry, looked up): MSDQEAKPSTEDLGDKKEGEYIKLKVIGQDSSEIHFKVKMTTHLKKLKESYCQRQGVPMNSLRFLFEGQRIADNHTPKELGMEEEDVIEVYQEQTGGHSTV
LMPTP inh – LMPTP (human) inhibition | recombinant LMPTP-A, OMFP fluorogenic substrate, fluorescence intensity | inhibition, % at 20 µM | actives 0.22% (n = 360,000) | AID 651560;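 active means compounds that cut the enzyme signal by at least half of the control window in the single-dose screen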
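test system = LMPTP-A | amount = 0.625 nM LMPTP-A final | reagent = fluorogenic phosphatase substrate OMFP at 400 µM final | incubation = 50 min at room temperature | benchmarks = no-enzyme low control, uninhibited high control | medium = Bis-Tris pH 6.0, DTT, detergent | signal = fluorescence intensity of OMFP turnover product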
STEP block – inhibitors of human striatal-enriched phosphatase STEP; P54829; recombinant STEP, OMFP fluorogenic substrate, fluorescence; inhibition, % at 20 µM; actives 0.25% (n = 360,000); AID 588621;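 active means inhibition at 20 µM, scaled per plate between control wells, above about 37%, limit read from the data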
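Assay system: isolated STEP enzyme. Buffer or medium: pH 6.0 Bis-Tris with DTT and Tween 20. Also added: fluorogenic phosphatase substrate OMFP at 25 µM final. Dosing: 20 µM, 1% DMSO. Timing: 20 min reaction, room temperature, in the dark. Measured by: fluorescence intensity, excitation 480 nm, emission 540 nm. Evaluation: normalized % inhibition.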
Scp1 inh – blocks human Scp-1 phosphatase activity; Recombinant Scp1, phosphopeptide, malachite green phosphate absorbance; inhibition, % at 20 µM; actives 0.88% (n = 340,000); AID 493091;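 active means inhibition above about 50% at 20 µM, limit read from the data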
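System: truncated SCP-1 phosphatase (76-261aa); medium: Tris acetate buffer pH 5.5 with MgCl2 and Tween-20; incubation: 45 min room-temperature reaction, 5 min colour, 30 min stabiliser; compound: single 20 µM dose, 1% DMSO; reagent: Phosphorylated 17-residue peptide substrate; read-out: % inhibition at 20 µM; technique: colorimetric free-phosphate detection, absorbance 630 nm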
Rpn11 block – inhibitors of human proteasome Rpn11. inhibition, % at 20 µM. AID 588493. actives 0.59% (n = 360,000). human 26S proteasome, Ub4-pepOG fluorescence polarization; 20S core pre-blocked with epoxomicin;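 active means inhibition at 20 µM, scaled to each plate's controls, above about 33%, limit read from the data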
Target sequence (O00487 whole entry, looked up): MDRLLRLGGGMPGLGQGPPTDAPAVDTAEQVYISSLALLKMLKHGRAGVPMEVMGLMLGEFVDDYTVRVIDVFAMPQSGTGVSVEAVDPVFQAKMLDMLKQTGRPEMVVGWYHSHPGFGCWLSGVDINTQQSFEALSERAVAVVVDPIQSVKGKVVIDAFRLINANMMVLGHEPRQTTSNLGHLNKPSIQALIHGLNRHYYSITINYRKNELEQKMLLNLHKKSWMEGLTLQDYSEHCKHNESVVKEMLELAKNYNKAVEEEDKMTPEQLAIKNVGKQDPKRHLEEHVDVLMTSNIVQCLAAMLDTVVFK
DNMT1 inh – blocks human DNA methyltransferase DNMT1. DNMT1 molecular beacon, Hinp1I cleavage, fluorescence. inhibition (reported as % activation of signal), % at 10 µM. actives 0.83% (n = 360,000). AID 588458; in the data active means inhibition above about 50%
Beacon interf DR – counter-screen for DNMT1 inhibitors: spectral interference, dose response. AID 602382. 200 tested, under 10 active. IC50, µM. shares compounds with DNMT1 inh. molecular beacon fluorescence; call rule not given here
DNMT1 confirm – DNMT1 inhibition confirmation, single concentration; shares compounds with DNMT1 inh; DNMT1 molecular beacon HinP1I cleavage, fluorescence; inhibition, % at 10 µM; actives 8% (n = 2,300); AID 602385;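 active means average inhibition of at least 30% in the single-concentration confirmation test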
DNMT1 interf – beacon fluorescence artifact counter-screen. DNMT1 molecular beacon spectral interference counterscreen, fluorescence 485/520. AID 602387. shares compounds with DNMT1 inh. actives 1% (n = 2,300). activation (fluorescence interference), % at 10 µM;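 active means activation of at least 30% at 10 µM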;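 further: DNMT1 catalytic domain with a HinP1I cleavage step and a FAM/dabcyl DNA beacon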
Hits are given with their value; i = inactive; nt = not tested or not shown.

SMILES	SUMO1 PPI mod	LMPTP inh	STEP block	Scp1 inh	Rpn11 block	DNMT1 inh	DNMT1 confirm	DNMT1 interf	others
O=C(c1ccccc1)N1N=C(c2ccccc2)CC1c1cccs1 (stereo unspecified)	i	i	i	i	i	89.3	i	i
NC(=O)CC(NC(=O)Cc1ccc(Br)cc1)c1ccc(NCCc2ccccc2F)c([N+](=O)[O-])c1 (stereo unspecified)	i	i	i	i	i	i	nt	nt
NC(=O)CC(NC(=O)c1ccc(Br)cc1)c1ccc(NCc2ccc(F)cc2)c([N+](=O)[O-])c1 (stereo unspecified)	i	i	i	i	i	i	nt	nt
O=C(COC(=O)c1ccc([N+](=O)[O-])s1)Nc1ccc(Cl)cn1	i	i	i	i	i	i	nt	nt
COc1ccc(-n2ncc3c2CC(C)(C)CC3NC(=O)CN2CCOC2=O)cc1 (stereo unspecified)	i	i	i	i	i	i	nt	nt
O=C(/C=C/c1ccc(Cl)cc1)NC(=S)Nc1ccc(NC(=O)c2ccco2)cc1	i	i	i	i	i	58	i	i
O=C(c1cccc(C(F)(F)F)c1)N1CCOc2ccccc21	i	i	i	i	i	53.7	i	i
COc1ccc(/C(C)=N/Nc2ccc(C(=O)O)cc2)c(OC)c1	i	i	i	i	i	56	i	i
COc1ccc(OC)c(C2CC(=O)N3CN(c4ccccc4)CSC3=C2C#N)c1 (stereo unspecified)	i	i	i	i	i	i	nt	nt
COc1ccc(CNC(=O)C(=O)NCCC2CCCCN2S(=O)(=O)c2cccs2)cc1 (stereo unspecified)	i	i	i	i	i	i	nt	nt
Cc1c(Cl)cnc(NC(=O)COC(=O)c2ccc([N+](=O)[O-])s2)c1Cl	i	i	i	i	i	63	i	i
COc1ccc(C(C)(C)C)cc1NC(=O)c1ccc2c(c1)SC1=NS(=O)(=O)CCN12	i	i	i	i	i	69	i	i
N#C/C(=C\c1ccc(-c2ccc([N+](=O)[O-])cc2)o1)C(=O)Nc1nc(-c2cccs2)cs1	i	i	i	i	i	95	i	i
CCOc1ccc(C(=O)N2CCC3(CC2)NCCc2[nH]cnc23)cc1OCC	i	i	i	i	i	i	nt	nt
O=C(NCCc1c[nH]c2ccccc12)c1ccc2c(c1)OCO2	i	i	i	i	i	i	nt	nt
CC(=O)N1N=C(c2ccccc2)CC1c1ccccc1 (stereo unspecified)	i	i	i	i	i	88.1	i	i
O=[N+]([O-])c1cccc(P(=O)(O)c2cccc([N+](=O)[O-])c2)c1	i	i	i	i	i	i	nt	nt
Cc1ccc(CN2C(=O)N/C(=C\c3ccc(-c4ccc(C(=O)O)cc4C)o3)C2=O)cc1	i	i	i	71	i	126	i	i
N#Cc1ccccc1OCC(=O)OCC(=O)NC1CCS(=O)(=O)C1 (stereo unspecified)	i	i	i	i	i	i	nt	nt
O=[N+]([O-])c1ccc(/C=N/NC(=S)Nc2ccc(Cl)cc2Cl)s1	i	i	i	i	i	60	i	i
NC(=O)CC(NC(=O)Cc1ccc(Br)cc1)c1ccc(N2CCCCCCC2)c([N+](=O)[O-])c1 (stereo unspecified)	i	i	i	i	i	65	i	i
Cc1cnn(-c2cc(N/N=C/c3ccc(F)cc3)ncn2)c1	i	i	i	i	i	60.4	i	i
CNc1cncc(-c2cnn(CC(C)C)c2)n1	i	i	i	nt	i	i	nt	nt
Cc1ccc(C)c(NC(=S)NCc2cccs2)c1	i	i	i	i	i	i	nt	nt
Cc1cc(Oc2ccc(N)cn2)cc(C)c1Cl	i	i	i	i	i	i	nt	nt
COc1ccc(OCc2nn[nH]n2)cc1	i	i	i	i	i	i	nt	nt
COc1ccc(CCC(=O)Nc2ccc(OC)c(S(=O)(=O)N3CCCCC3)c2)cc1	i	i	i	i	i	i	nt	nt
CCCSc1nc2c([nH]1)c(=O)n(C)c(=S)n2C	i	i	i	i	i	i	nt	nt

Assay outcomes: PubChem, Sanford-Burnham Center for Chemical Genomics
